# Measurements from ChEMBL document CHEMBL3046500, “Secondary metabolites from Glycine soja and their growth inhibitory effect against Spodoptera litura” (J Agric Food Chem, 2011).
# Calls of active or inactive are those of the source. No cut-off for these calls is given here.
# Legend:
# Spodoptera litura [1] = experiment: Insecticidal activity against fourth instar larval stage of Spodoptera litura in glandless fresh cabbage leaves assessed as growth inhibition measured 3 days after feeding diet containing compound; assay type: functional, organism-based
# Summary of the method: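 Larvae starved 4 h, weighed, then placed on treated material for 4 h. They were then moved to fresh untreated leaves or artificial diet. This was repeated every 24 h, with each larva's weight recorded. Seven replicates per treatment; whole experiment run three times.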
# Spodoptera litura [2] = experiment: Antifeedant activity against fourth instar larval stage of Spodoptera litura on fresh cabbage leaves; assay type: functional, organism-based
# Spodoptera litura [3] = experiment: Drug metabolism in fourth instar larval stage of Spodoptera litura assessed in excrements after feeding diet containing compound by HPLC analysis; assay type: ADME, organism-based; details: in vivo, po
# Summary of the method: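 Excrement from treated and control larvae was collected separately, extracted with methanol under ultrasonication (3 × 20 min), centrifuged, and the supernatant run on RP-18 HPLC (250 × 4.6 mm, 5 μm) at 30 °C and 1.0 mL/min. Elution used a water/methanol gradient set per analyte over 0–30 min, then 95% methanol. DAD read at 210/238/254/280 nm; TLC (CHCl3/MeOH 4:1) for a non-UV-absorbing analyte.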
Drug metabolism (Spodoptera litura [3]),Structure (SMILES),growth inhibition (GI) (Spodoptera litura [1]),Activity (Spodoptera litura [2])
Active,O=c1c(-c2ccc(O)cc2)coc2cc(O[C@@H]3O[C@H](CO)[C@@H](O)[C@H](O)[C@H]3O)cc(O)c12 [GENISTIN],inactive,inactive
Not Active,O=c1c(-c2ccc(O)cc2)coc2cc(O)ccc12 [DAIDZEIN],Active,inactive
Active,CO[C@H]1[C@H](O)[C@@H](O)[C@@H](O)[C@H](O)[C@@H]1O [METHYLINOSITOL],inactive,inactive
Active,O=c1c(-c2ccc(O)cc2)coc2cc(O)cc(O)c12 [GENISTEIN],inactive,inactive
